{"source": "EPA's CvTdb concentration-time database", "key": {"Rat [1]": {"test_system": "Rat", "experiment": "concentration in plasma after dosing", "details": "dosed: Wyeth-14643, 2.0 mg/kg, oral, Male, Sprague-Dawley"}, "Rat [2]": {"test_system": "Rat", "experiment": "concentration in plasma after dosing", "details": "2.5 min; dosed: Wyeth-14643; 2.0 mg/kg; iv; Male; Sprague-Dawley"}, "Rat [3]": {"test_system": "Rat", "experiment": "concentration in plasma after dosing", "details": "0.25 h; dosed: Wyeth-14643; 2.0 mg/kg; iv; Male; Sprague-Dawley"}, "Rat [4]": {"test_system": "Rat", "experiment": "concentration in heart after dosing", "details": "40 min; dosed: Bis 2-Chloroethoxy Methane; 20 mg/kg; iv; Female; F344"}, "Rat [5]": {"test_system": "Rat", "experiment": "concentration in heart after dosing", "details": "4 h; dosed: Bis 2-Chloroethoxy Methane; 20 mg/kg; iv; Female; F344"}, "Rat [6]": {"test_system": "Rat", "experiment": "concentration in heart after dosing", "details": "6 h; dosed: Bis 2-Chloroethoxy Methane; 20 mg/kg; iv; Female; F344"}, "Rat [7]": {"test_system": "Rat", "experiment": "concentration in heart after dosing", "details": "2 h; dosed: Bis 2-Chloroethoxy Methane; 20 mg/kg; iv; Female; F344"}, "Rat [8]": {"test_system": "Rat", "experiment": "concentration in liver after dosing", "details": "2 h; dosed: Bis 2-Chloroethoxy Methane; 20 mg/kg; iv; Male; F344"}, "Rat [9]": {"test_system": "Rat", "experiment": "concentration in heart after dosing", "details": "1 h; dosed: Bis 2-Chloroethoxy Methane; 20 mg/kg; iv; Female; F344"}, "Rat [10]": {"test_system": "Rat", "experiment": "concentration in plasma after dosing", "details": "3 h; dosed: Bis 2-Chloroethoxy Methane; 20 mg/kg; iv; Female; F344"}, "Rat [11]": {"test_system": "Rat", "experiment": "concentration in plasma after dosing", "details": "5 h; dosed: Bis 2-Chloroethoxy Methane; 20 mg/kg; iv; Female; F344"}, "Rat [12]": {"test_system": "Rat", "experiment": "concentration in plasma after dosing", "details": "40 min; dosed: Bis 2-Chloroethoxy Methane; 20 mg/kg; iv; Male; F344"}, "Rat [13]": {"test_system": "Rat", "experiment": "concentration in thymus after dosing", "details": "5 h; dosed: Bis 2-Chloroethoxy Methane; 20 mg/kg; iv; Female; F344"}, "Rat [14]": {"test_system": "Rat", "experiment": "concentration in plasma after dosing", "details": "3 h; dosed: Bis 2-Chloroethoxy Methane; 20 mg/kg; iv; Female; F344", "remark": "listed apart in the source"}, "Rat [15]": {"test_system": "Rat", "experiment": "concentration in brain after dosing", "details": "0.5 h; dosed: Fluorotelomer alcohol 8+2; 80 mg/kg; oral; Female; Harlan Sprague Dawley"}, "Rat [16]": {"test_system": "Rat", "experiment": "concentration in liver after dosing", "details": "0.5 h; dosed: Fluorotelomer alcohol 8+2; 80 mg/kg; oral; Female; Harlan Sprague Dawley"}, "Rat [17]": {"test_system": "Rat", "experiment": "concentration in kidney after dosing", "details": "3 h; dosed: Fluorotelomer alcohol 8+2; 24 mg/kg; oral; Male; Harlan Sprague Dawley"}, "Rat [18]": {"test_system": "Rat", "experiment": "concentration in plasma after dosing", "details": "dosed: Fluorotelomer alcohol 8+2, 40 mg/kg, iv, Male, F344"}, "Rat [19]": {"test_system": "Rat", "experiment": "concentration in plasma after dosing", "details": "20 h; dosed: Di-n-butyl phthalate; 200 mg/kg; oral; Male; Sprague-Dawley"}, "Rat [20]": {"test_system": "Rat", "experiment": "concentration in brain after dosing", "details": "864 h; dosed: Perfluorodecanoic acid; 10 mg/kg; oral; Female; Harlan Sprague Dawley"}, "Rat [21]": {"test_system": "Rat", "experiment": "concentration in liver after dosing", "details": "24 h; dosed: Perfluorodecanoic acid; 10 mg/kg; oral; Male; Harlan Sprague Dawley"}, "Rat [22]": {"test_system": "Rat", "experiment": "concentration in plasma after dosing", "details": "2520 h; dosed: Perfluorodecanoic acid; 2 mg/kg; iv; Male; F344"}, "Rat [23]": {"test_system": "Rat", "experiment": "concentration in plasma after dosing", "details": "1.5 h; dosed: Primidone; 130 mg/kg; oral; Female; F344"}, "Rat [24]": {"test_system": "Rat", "experiment": "concentration in plasma after dosing", "details": "0.25 h; dosed: Primidone; 30 mg/kg; oral; Male; F344"}, "Rat [25]": {"test_system": "Rat", "experiment": "concentration in liver after dosing", "details": "8 h; dosed: Thiodiglycolic Acid; 20 mg/kg; iv; Female; Harlan Sprague Dawley"}, "Rat [26]": {"test_system": "Rat", "experiment": "concentration in heart after dosing", "details": "6.667 h; dosed: Thiodiglycolic Acid; 20 mg/kg; iv; Female; Harlan Sprague Dawley"}, "Rat [27]": {"test_system": "Rat", "experiment": "concentration in liver after dosing", "details": "3 h; dosed: Thiodiglycolic Acid; 20 mg/kg; iv; Female; Harlan Sprague Dawley"}, "Rat [28]": {"test_system": "Rat", "experiment": "concentration in liver after dosing", "details": "1 h; dosed: Thiodiglycolic Acid; 20 mg/kg; iv; Female; Harlan Sprague Dawley"}, "Rat [29]": {"test_system": "Rat", "experiment": "concentration in liver after dosing", "details": "10 min; dosed: Thiodiglycolic Acid; 20 mg/kg; iv; Male; F344"}, "Rat [30]": {"test_system": "Rat", "experiment": "concentration in plasma after dosing", "details": "1 h; dosed: Thiodiglycolic Acid; 20 mg/kg; iv; Male; Harlan Sprague Dawley"}, "Rat [31]": {"test_system": "Rat", "experiment": "concentration in thymus after dosing", "details": "6.667 h; dosed: Thiodiglycolic Acid; 20 mg/kg; iv; Female; Harlan Sprague Dawley"}, "Rat [32]": {"test_system": "Rat", "experiment": "concentration in thymus after dosing", "details": "6.667 h; dosed: Thiodiglycolic Acid; 20 mg/kg; iv; Female; Harlan Sprague Dawley", "remark": "listed apart in the source"}, "Rat [33]": {"test_system": "Rat", "experiment": "concentration in plasma after dosing", "details": "40 min; dosed: Thiodiglycolic Acid; 20 mg/kg; iv; Male; Harlan Sprague Dawley"}, "Rat [34]": {"test_system": "Rat", "experiment": "concentration in plasma after dosing", "details": "dosed: dichloroacetic acid, 40 mg/kg, oral, Female, Harlan Sprague Dawley"}, "Rat [35]": {"test_system": "Rat", "experiment": "concentration in plasma after dosing", "details": "0.25 h; dosed: dichloroacetic acid; 10 mg/kg; oral; Male; Harlan Sprague Dawley"}, "Rat [36]": {"test_system": "Rat", "experiment": "concentration in plasma after dosing", "details": "2 min; dosed: dichloroacetic acid; 10 mg/kg; iv; Male; F344"}, "human": {"test_system": "human", "experiment": "concentration in plasma after dosing; negative times count back from the end of exposure", "details": "dosed: trichloroethylene, 100 ppm, inhalation, duration: 4 hr, person", "how_it_was_run": "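Concentration-versus-time or amount-versus-time points were compiled from published in vivo toxicokinetic studies and from two structured collections. The studies were found by PubMed searching, classifier screening and manual review. Points were mostly digitised from plot screenshots with WebPlotDigitizer, otherwise copied from tables, and kept in the reported units. Dose, route, subject details and medium were curated by hand from each paper, and sampling and analytical methods follow each source and were often unreported.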"}}, "data": [{"smiles": "Cc1cccc(Nc2cc(Cl)nc(SCC(=O)O)n2)c1C", "values": [{"measurement": "concentration in plasma", "setting": "Rat [1]; 0.25 h", "value": 912, "unit": "ng/mL"}, {"measurement": "concentration in plasma", "setting": "Rat [1]; 4 h", "value": 257, "unit": "ng/mL"}, {"measurement": "concentration in plasma", "setting": "Rat [2]", "value": 30500, "unit": "ng/mL"}, {"measurement": "concentration in plasma", "setting": "Rat [3]", "value": 17400, "unit": "ng/mL"}]}, {"smiles": "ClCCOCOCCCl", "note": "[Bis 2-Chloroethoxy Methane]", "values": [{"measurement": "concentration in heart", "setting": "Rat [4]", "value": 5350, "unit": "ng/g"}, {"measurement": "concentration in heart", "setting": "Rat [5]", "value": 46.5, "unit": "ng/g"}, {"measurement": "concentration in heart", "setting": "Rat [6]", "value": 33.8, "unit": "ng/g"}, {"measurement": "concentration in heart", "setting": "Rat [7]", "value": 401, "unit": "ng/g"}, {"measurement": "concentration in liver", "setting": "Rat [8]", "value": 135, "unit": "ng/g"}, {"measurement": "concentration in heart", "setting": "Rat [9]", "value": 1380, "unit": "ng/g"}, {"measurement": "concentration in plasma", "setting": "Rat [10]", "value": 87.3, "unit": "ng/mL"}, {"measurement": "concentration in plasma", "setting": "Rat [11]", "value": 17.2, "unit": "ng/mL"}, {"measurement": "concentration in plasma", "setting": "Rat [12]", "value": 1590, "unit": "ng/mL"}, {"measurement": "concentration in thymus", "setting": "Rat [13]", "value": 31.7, "unit": "ng/g"}, {"measurement": "concentration in plasma", "setting": "Rat [14]", "value": 65.2, "unit": "ng/mL"}]}, {"smiles": "OCCC(F)(F)C(F)(F)C(F)(F)C(F)(F)C(F)(F)C(F)(F)C(F)(F)C(F)(F)F", "note": "[Fluorotelomer alcohol 8+2]", "values": [{"measurement": "concentration in brain", "setting": "Rat [15]", "value": 2670, "unit": "ng/g"}, {"measurement": "concentration in liver", "setting": "Rat [16]", "value": 4040, "unit": "ng/g"}, {"measurement": "concentration in kidney", "setting": "Rat [17]", "value": 631, "unit": "ng/g"}, {"measurement": "concentration in plasma", "setting": "Rat [18]; 0.25 h", "value": 14200, "unit": "ng/mL"}, {"measurement": "concentration in plasma", "setting": "Rat [18]; 6 h", "value": 186, "unit": "ng/mL"}]}, {"smiles": "CCCCOC(=O)c1ccccc1C(=O)O", "note": "[Mono-n-butyl phthalate]", "values": [{"measurement": "concentration in plasma", "setting": "Rat [19]", "value": 1870, "unit": "ng/mL"}]}, {"smiles": "O=C(O)C(F)(F)C(F)(F)C(F)(F)C(F)(F)C(F)(F)C(F)(F)C(F)(F)C(F)(F)C(F)(F)F", "note": "[Perfluorodecanoic acid]", "values": [{"measurement": "concentration in brain", "setting": "Rat [20]", "value": 1010, "unit": "ng/g"}, {"measurement": "concentration in liver", "setting": "Rat [21]", "value": 105000, "unit": "ng/g"}, {"measurement": "concentration in plasma", "setting": "Rat [22]", "value": 209, "unit": "ng/mL"}]}, {"smiles": "CCC1(c2ccccc2)C(=O)NC(=O)NC1=O", "note": "[Phenobarbital]", "values": [{"measurement": "concentration in plasma", "setting": "Rat [23]", "value": 990, "unit": "ng/mL"}, {"measurement": "concentration in plasma", "setting": "Rat [24]", "value": 340, "unit": "ng/mL"}]}, {"smiles": "O=C(O)CSCC(=O)O", "note": "[Thiodiglycolic Acid]", "values": [{"measurement": "concentration in liver", "setting": "Rat [25]", "value": 737, "unit": "ng/g"}, {"measurement": "concentration in heart", "setting": "Rat [26]", "value": 308, "unit": "ng/g"}, {"measurement": "concentration in liver", "setting": "Rat [27]", "value": 11500, "unit": "ng/g"}, {"measurement": "concentration in liver", "setting": "Rat [28]", "value": 60100, "unit": "ng/g"}, {"measurement": "concentration in liver", "setting": "Rat [29]", "value": 160000, "unit": "ng/g"}, {"measurement": "concentration in plasma", "setting": "Rat [30]", "value": 2150, "unit": "ng/mL"}, {"measurement": "concentration in thymus", "setting": "Rat [31]", "value": 391, "unit": "ng/g"}, {"measurement": "concentration in thymus", "setting": "Rat [32]", "value": 335, "unit": "ng/g"}, {"measurement": "concentration in plasma", "setting": "Rat [33]", "value": 2000, "unit": "ng/mL"}]}, {"smiles": "O=C(O)C(Cl)Cl", "note": "[dichloroacetic acid]", "values": [{"measurement": "concentration in plasma", "setting": "Rat [34]; 2 min", "value": 704, "unit": "ng/mL"}, {"measurement": "concentration in plasma", "setting": "Rat [34]; 1 h", "value": 7020, "unit": "ng/mL"}, {"measurement": "concentration in plasma", "setting": "Rat [35]", "value": 908, "unit": "ng/mL"}, {"measurement": "concentration in plasma", "setting": "Rat [36]", "value": 30400, "unit": "ng/mL"}, {"measurement": "concentration in plasma", "setting": "human; 0 h", "value": 8, "unit": "ng/mL"}, {"measurement": "concentration in plasma", "setting": "human; 0.25 h", "value": 5, "unit": "ng/mL"}, {"measurement": "concentration in plasma", "setting": "human; 0.5 h", "value": 5, "unit": "ng/mL"}, {"measurement": "concentration in plasma", "setting": "human; 1.75 h", "value": 4, "unit": "ng/mL"}, {"measurement": "concentration in plasma", "setting": "human; 4 h", "value": 5, "unit": "ng/mL"}, {"measurement": "concentration in plasma", "setting": "human; 12 h", "value": 5, "unit": "ng/mL"}, {"measurement": "concentration in plasma", "setting": "human; -1 h, during exposure", "value": 10, "unit": "ng/mL"}, {"measurement": "concentration in plasma", "setting": "human; -2 h, during exposure", "value": 4, "unit": "ng/mL"}]}]}
